According to ChEMBL document CHEMBL1124491, “Folate analogues. 31. Synthesis of the reduced derivatives of 11-deazahomofolic acid, 10-methyl-11-deazahomofolic acid, and their evaluation as inhibitors of glycinamide ribonucleotide formyltransferase” (J Med Chem, 1989):

Experiments:
[1] = system: Enterococcus faecium; assay: Inhibition of the growth of Streptococcus faecium; format: functional, organism-based
Method in brief: (§1)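 Bacterial growth inhibition with folate at 1 ng/mL in the medium. Reported as IC50.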

[2] = system: Lacticaseibacillus casei; assay: Inhibition of the growth of Lactobacillus casei; format: functional, organism-based; method in brief: as §1
[3] = target: T1, Trifunctional purine biosynthetic protein adenosine-3 (Mus musculus, UniProt Q64737); assay: Inhibition of the GAR transformylase in L1210
T1 sequence (Q64737 whole entry): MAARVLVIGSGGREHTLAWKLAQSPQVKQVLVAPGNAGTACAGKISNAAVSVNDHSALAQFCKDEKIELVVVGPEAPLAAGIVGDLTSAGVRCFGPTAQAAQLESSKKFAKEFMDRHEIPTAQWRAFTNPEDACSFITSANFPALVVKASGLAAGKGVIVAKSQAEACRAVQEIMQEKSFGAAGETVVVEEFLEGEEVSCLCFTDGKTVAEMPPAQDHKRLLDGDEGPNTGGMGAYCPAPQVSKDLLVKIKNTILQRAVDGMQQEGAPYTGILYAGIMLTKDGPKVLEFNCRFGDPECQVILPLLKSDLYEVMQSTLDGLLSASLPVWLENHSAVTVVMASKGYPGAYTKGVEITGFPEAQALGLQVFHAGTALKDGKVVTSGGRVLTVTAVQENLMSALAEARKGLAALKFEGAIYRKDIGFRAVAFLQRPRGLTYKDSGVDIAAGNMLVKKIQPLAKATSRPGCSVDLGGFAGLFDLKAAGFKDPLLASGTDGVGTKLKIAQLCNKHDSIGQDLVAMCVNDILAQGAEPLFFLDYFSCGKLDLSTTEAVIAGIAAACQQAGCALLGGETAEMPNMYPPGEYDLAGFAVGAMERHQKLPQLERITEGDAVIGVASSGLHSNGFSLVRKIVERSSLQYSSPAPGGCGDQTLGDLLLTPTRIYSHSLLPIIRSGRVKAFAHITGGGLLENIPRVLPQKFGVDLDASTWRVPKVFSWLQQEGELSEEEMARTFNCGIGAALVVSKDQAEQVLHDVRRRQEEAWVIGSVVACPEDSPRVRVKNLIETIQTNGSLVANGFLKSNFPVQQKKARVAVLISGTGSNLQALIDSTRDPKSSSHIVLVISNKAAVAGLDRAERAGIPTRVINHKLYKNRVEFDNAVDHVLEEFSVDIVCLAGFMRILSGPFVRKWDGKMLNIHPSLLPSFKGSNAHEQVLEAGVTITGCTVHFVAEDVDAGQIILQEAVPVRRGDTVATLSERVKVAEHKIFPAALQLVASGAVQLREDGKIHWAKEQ

[4] = target: T1, Trifunctional purine biosynthetic protein adenosine-3; assay: Inhibition of the GAR formyl transferase in L1210
Method in brief: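 GAR formyltransferase activity in L1210 cell extract, run at 30 °C in 50 mM Tris-HCl, pH 7.5. Substrates were (6R)-10-formyltetrahydrofolate at 60 μM and glycylamide ribonucleotide at 0.24 mM. The result is reported as IC50.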

[5] = system: MOLT-4; assay: Inhibition of the growth of MOLT-4 human leukemia cells; format: functional, cell-based
Method in brief: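 MOLT-4 cells grown in suspension in RPMI 1640 with 10% dialyzed fetal calf serum. 10 nM calcium leucovorin replaced folic acid as the folate source. The result is reported as IC50.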

[6] = target: T2, Trifunctional purine biosynthetic protein adenosine-3 (Homo sapiens, UniProt P22102); assay: Inhibition of the GAR transformylase in MOLT-4 human leukemia cells
T2 sequence (P22102 whole entry): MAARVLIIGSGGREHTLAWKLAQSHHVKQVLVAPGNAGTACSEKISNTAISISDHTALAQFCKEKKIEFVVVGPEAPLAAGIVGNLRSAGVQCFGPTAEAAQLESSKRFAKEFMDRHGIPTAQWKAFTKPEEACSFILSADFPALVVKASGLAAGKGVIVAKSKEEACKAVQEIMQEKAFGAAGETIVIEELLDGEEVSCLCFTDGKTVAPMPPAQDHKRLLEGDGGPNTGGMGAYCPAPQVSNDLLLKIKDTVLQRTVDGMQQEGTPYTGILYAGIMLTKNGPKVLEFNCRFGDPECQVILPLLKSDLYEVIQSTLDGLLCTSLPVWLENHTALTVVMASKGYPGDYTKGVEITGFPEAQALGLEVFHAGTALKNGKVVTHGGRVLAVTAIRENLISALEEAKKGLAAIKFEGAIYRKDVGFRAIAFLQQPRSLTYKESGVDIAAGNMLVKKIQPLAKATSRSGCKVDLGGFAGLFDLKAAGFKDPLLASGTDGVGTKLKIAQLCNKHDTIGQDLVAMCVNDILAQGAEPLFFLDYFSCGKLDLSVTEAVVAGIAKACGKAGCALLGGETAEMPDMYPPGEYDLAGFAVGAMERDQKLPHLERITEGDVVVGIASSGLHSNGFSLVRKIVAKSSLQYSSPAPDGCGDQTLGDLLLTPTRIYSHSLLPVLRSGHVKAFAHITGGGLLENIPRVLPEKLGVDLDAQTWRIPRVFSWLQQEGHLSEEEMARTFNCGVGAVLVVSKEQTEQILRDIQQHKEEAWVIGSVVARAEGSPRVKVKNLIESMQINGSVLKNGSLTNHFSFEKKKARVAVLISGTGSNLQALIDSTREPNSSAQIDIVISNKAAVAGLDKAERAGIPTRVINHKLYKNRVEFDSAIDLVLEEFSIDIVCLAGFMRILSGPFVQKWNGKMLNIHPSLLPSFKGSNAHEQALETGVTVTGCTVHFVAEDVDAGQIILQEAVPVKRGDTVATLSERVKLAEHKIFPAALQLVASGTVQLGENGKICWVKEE

[7] = system: MCF7; assay: Inhibition of the growth of MCF-7 human breast adenocarcinoma cells; format: functional, cell-based
Method in brief: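 MCF-7 cells grown as monolayers in RPMI 1640 with 10% dialyzed heat-inactivated fetal calf serum. 10 nM calcium leucovorin replaced folic acid as the folate source. Cells were seeded at 7.5 × 10⁴ cells/mL. The result is reported as IC50.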

IC50 [4]	Structure (SMILES)	IC50 [1]	IC50 [2]	IC50 [3]	IC50 [5]	IC50 [6]	IC50 [7]
–	CC(Cc1ccc(C(=O)NC(CCC(=O)O)C(=O)O)cc1)CC1CNc2nc(N)nc(O)c2N1 (stereo not drawn)	128 nM	3800 nM	–	–	–	–
–	CC(Cc1ccc(C(=O)NC(CCC(=O)O)C(=O)O)cc1)Cc1cnc2nc(N)nc(O)c2n1 (stereo not drawn)	250 nM	4000 nM	–	–	–	–
–	CN(Cc1cnc2nc(N)nc(N)c2n1)c1ccc(C(=O)N[C@@H](CCC(=O)O)C(=O)O)cc1 [METHOTREXATE]	0.9 nM	0.02 nM	–	–	–	–
–	Nc1nc(O)c2c(n1)NC[C@H](CCNc1ccc(C(=O)NC(CCC(=O)O)C(=O)O)cc1)N2 (stereo partly drawn) [TETRAHYDROHOMOFOLATE]	–	–	> 0.02 nM	–	–	–
> 2500 nM	Nc1nc(O)c2nc(CCCc3ccc(C(=O)NC(CCC(=O)O)C(=O)O)cc3)cnc2n1 (stereo not drawn)	120 nM	2200 nM	–	–	–	–
–	CC(CC1=Nc2c(O)nc(N)nc2NC1)Cc1ccc(C(=O)NC(CCC(=O)O)C(=O)O)cc1 (stereo not drawn)	40 nM	1700 nM	–	–	–	–
–	Nc1nc2c(c(=O)[nH]1)NC(CCCc1ccc(C(=O)NC(CCC(=O)O)C(=O)O)cc1)CN2 (stereo not drawn)	30 nM	540 nM	0.018 nM	3400 nM	0.014 nM	4500 nM
